Assay results as given in ChEMBL document CHEMBL5260793, “Novel pyrazolo[3,4-d]pyrimidine with 4-(1H-benzimidazol-2-yl)-phenylamine as broad spectrum anticancer agents: Synthesis, cell based assay, topoisomerase inhibition, DNA intercalation and bovine serum albumin studies” (Eur J Med Chem, 2017).
Calls of active or inactive are those of the source. The calls are words filed in the database; no cut-off is given here.

What was measured:
[1] = test system: Panel colon (Carcinoma cell lines); assay: Anticancer activity against human Panel colon (Carcinoma cell lines) assessed as cell growth inhibition incubated for 48 hrs by Sulphorhodamine B assay; assay type: functional
How it was run: (§1)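 NCI-60 five-dose screen. Cells in RPMI 1640 with 5% FBS and 2 mM L-glutamine were plated at 5,000–40,000 cells/well and held 24 h before dosing. Compounds came from DMSO stocks and were given at five concentrations (10-fold or ½-log dilutions) for 48 h at 37 °C. Adherent cells were TCA-fixed and stained with SRB; A515 was read. GI50 was set from growth = 50% and TGI from Ti = Tz, using Tz/C/Ti.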

[2] = Anticancer activity against human Non-small cell lung cancer cell line assessed as cell growth inhibition incubated for 48 hrs by Sulphorhodamine B assay; assay type: functional; how it was run: as §1
[3] = test system: Panel leukemia (Carcinoma cell lines); assay: Anticancer activity against human Panel leukemia (Carcinoma cell lines) assessed as cell growth inhibition incubated for 48 hrs by Sulphorhodamine B assay; assay type: functional; how it was run: as §1
[4] = test system: Panel CNS (Carcinoma cell lines); assay: Anticancer activity against human Panel CNS (Carcinoma cell lines) assessed as cell growth inhibition incubated for 48 hrs by Sulphorhodamine B assay; assay type: functional; how it was run: as §1
[5] = test system: Panel melanoma (Carcinoma cell lines); assay: Anticancer activity against human Panel melanoma (Carcinoma cell lines) assessed as cell growth inhibition incubated for 48 hrs by Sulphorhodamine B assay; assay type: functional; how it was run: as §1
[6] = test system: Panel ovarian (Carcinoma cell lines); assay: Anticancer activity against human Panel ovarian (Carcinoma cell lines) assessed as cell growth inhibition incubated for 48 hrs by Sulphorhodamine B assay; assay type: functional; how it was run: as §1
[7] = test system: Panel renal (Carcinoma cell lines); assay: Anticancer activity against human Panel renal (Carcinoma cell lines) assessed as cell growth inhibition incubated for 48 hrs by Sulphorhodamine B assay; assay type: functional; how it was run: as §1
[8] = test system: Panel prostate (Carcinoma cell lines); assay: Anticancer activity against human Panel prostate (Carcinoma cell lines) assessed as cell growth inhibition incubated for 48 hrs by Sulphorhodamine B assay; assay type: functional; how it was run: as §1
[9] = test system: Panel breast (Carcinoma cell lines); assay: Anticancer activity against human Panel breast (Carcinoma cell lines) assessed as cell growth inhibition incubated for 48 hrs by Sulphorhodamine B assay; assay type: functional; how it was run: as §1
[10] = test system: Panel leukemia (Carcinoma cell lines); assay: Anticancer activity against human Panel leukemia (Carcinoma cell lines) assessed as total growth inhibition incubated for 48 hrs by Sulphorhodamine B assay; assay type: functional
[11] = Anticancer activity against human Non-small cell lung cancer cell line assessed as total growth inhibition incubated for 48 hrs by Sulphorhodamine B assay; assay type: functional; how it was run: as §1
[12] = test system: Panel colon (Carcinoma cell lines); assay: Anticancer activity against human Panel colon (Carcinoma cell lines) assessed as total growth inhibition incubated for 48 hrs by Sulphorhodamine B assay; assay type: functional; how it was run: as §1
[13] = test system: Panel CNS (Carcinoma cell lines); assay: Anticancer activity against human Panel CNS (Carcinoma cell lines) assessed as total growth inhibition incubated for 48 hrs by Sulphorhodamine B assay; assay type: functional; how it was run: as §1
[14] = test system: Panel melanoma (Carcinoma cell lines); assay: Anticancer activity against human Panel melanoma (Carcinoma cell lines) assessed as total growth inhibition incubated for 48 hrs by Sulphorhodamine B assay; assay type: functional; how it was run: as §1
[15] = test system: Panel ovarian (Carcinoma cell lines); assay: Anticancer activity against human Panel ovarian (Carcinoma cell lines) assessed as total growth inhibition incubated for 48 hrs by Sulphorhodamine B assay; assay type: functional
[16] = test system: Panel renal (Carcinoma cell lines); assay: Anticancer activity against human Panel renal (Carcinoma cell lines) assessed as total growth inhibition incubated for 48 hrs by Sulphorhodamine B assay; assay type: functional
[17] = test system: Panel prostate (Carcinoma cell lines); assay: Anticancer activity against human Panel prostate (Carcinoma cell lines) assessed as total growth inhibition incubated for 48 hrs by Sulphorhodamine B assay; assay type: functional; how it was run: as §1
[18] = test system: Panel breast (Carcinoma cell lines); assay: Anticancer activity against human Panel breast (Carcinoma cell lines) assessed as total growth inhibition incubated for 48 hrs by Sulphorhodamine B assay; assay type: functional; how it was run: as §1
[19] = test system: Panel leukemia (Carcinoma cell lines); assay: Anticancer activity against human Panel leukemia (Carcinoma cell lines) assessed as lethality incubated for 48 hrs by Sulphorhodamine B assay; assay type: functional
[20] = Anticancer activity against human Non-small cell lung cancer cell line assessed as lethality incubated for 48 hrs by Sulphorhodamine B assay; assay type: functional
[21] = test system: Panel colon (Carcinoma cell lines); assay: Anticancer activity against human Panel colon (Carcinoma cell lines) assessed as lethality incubated for 48 hrs by Sulphorhodamine B assay; assay type: functional
[22] = test system: Panel CNS (Carcinoma cell lines); assay: Anticancer activity against human Panel CNS (Carcinoma cell lines) assessed as lethality incubated for 48 hrs by Sulphorhodamine B assay; assay type: functional
[23] = test system: Panel melanoma (Carcinoma cell lines); assay: Anticancer activity against human Panel melanoma (Carcinoma cell lines) assessed as lethality incubated for 48 hrs by Sulphorhodamine B assay; assay type: functional
[24] = test system: Panel ovarian (Carcinoma cell lines); assay: Anticancer activity against human Panel ovarian (Carcinoma cell lines) assessed as lethality incubated for 48 hrs by Sulphorhodamine B assay; assay type: functional
[25] = test system: Panel renal (Carcinoma cell lines); assay: Anticancer activity against human Panel renal (Carcinoma cell lines) assessed as lethality incubated for 48 hrs by Sulphorhodamine B assay; assay type: functional
[26] = test system: Panel prostate (Carcinoma cell lines); assay: Anticancer activity against human Panel prostate (Carcinoma cell lines) assessed as lethality incubated for 48 hrs by Sulphorhodamine B assay; assay type: functional
[27] = test system: Panel breast (Carcinoma cell lines); assay: Anticancer activity against human Panel breast (Carcinoma cell lines) assessed as lethality incubated for 48 hrs by Sulphorhodamine B assay; assay type: functional; conditions: read-out: LC50 (the source's name)
[28] = target: DNA topoisomerase 2-alpha (Homo sapiens) (UniProt P11388); assay: Inhibition of human DNA topoisomerase II-alpha mediated supercoiled pHOT1 plasmid DNA relaxation at 50 uM incubated for 30 mins by ethidium bromide staining based agarose gel electrophoresis analysis
DNA topoisomerase 2-alpha (Homo sapiens), sequence (P11388 whole entry): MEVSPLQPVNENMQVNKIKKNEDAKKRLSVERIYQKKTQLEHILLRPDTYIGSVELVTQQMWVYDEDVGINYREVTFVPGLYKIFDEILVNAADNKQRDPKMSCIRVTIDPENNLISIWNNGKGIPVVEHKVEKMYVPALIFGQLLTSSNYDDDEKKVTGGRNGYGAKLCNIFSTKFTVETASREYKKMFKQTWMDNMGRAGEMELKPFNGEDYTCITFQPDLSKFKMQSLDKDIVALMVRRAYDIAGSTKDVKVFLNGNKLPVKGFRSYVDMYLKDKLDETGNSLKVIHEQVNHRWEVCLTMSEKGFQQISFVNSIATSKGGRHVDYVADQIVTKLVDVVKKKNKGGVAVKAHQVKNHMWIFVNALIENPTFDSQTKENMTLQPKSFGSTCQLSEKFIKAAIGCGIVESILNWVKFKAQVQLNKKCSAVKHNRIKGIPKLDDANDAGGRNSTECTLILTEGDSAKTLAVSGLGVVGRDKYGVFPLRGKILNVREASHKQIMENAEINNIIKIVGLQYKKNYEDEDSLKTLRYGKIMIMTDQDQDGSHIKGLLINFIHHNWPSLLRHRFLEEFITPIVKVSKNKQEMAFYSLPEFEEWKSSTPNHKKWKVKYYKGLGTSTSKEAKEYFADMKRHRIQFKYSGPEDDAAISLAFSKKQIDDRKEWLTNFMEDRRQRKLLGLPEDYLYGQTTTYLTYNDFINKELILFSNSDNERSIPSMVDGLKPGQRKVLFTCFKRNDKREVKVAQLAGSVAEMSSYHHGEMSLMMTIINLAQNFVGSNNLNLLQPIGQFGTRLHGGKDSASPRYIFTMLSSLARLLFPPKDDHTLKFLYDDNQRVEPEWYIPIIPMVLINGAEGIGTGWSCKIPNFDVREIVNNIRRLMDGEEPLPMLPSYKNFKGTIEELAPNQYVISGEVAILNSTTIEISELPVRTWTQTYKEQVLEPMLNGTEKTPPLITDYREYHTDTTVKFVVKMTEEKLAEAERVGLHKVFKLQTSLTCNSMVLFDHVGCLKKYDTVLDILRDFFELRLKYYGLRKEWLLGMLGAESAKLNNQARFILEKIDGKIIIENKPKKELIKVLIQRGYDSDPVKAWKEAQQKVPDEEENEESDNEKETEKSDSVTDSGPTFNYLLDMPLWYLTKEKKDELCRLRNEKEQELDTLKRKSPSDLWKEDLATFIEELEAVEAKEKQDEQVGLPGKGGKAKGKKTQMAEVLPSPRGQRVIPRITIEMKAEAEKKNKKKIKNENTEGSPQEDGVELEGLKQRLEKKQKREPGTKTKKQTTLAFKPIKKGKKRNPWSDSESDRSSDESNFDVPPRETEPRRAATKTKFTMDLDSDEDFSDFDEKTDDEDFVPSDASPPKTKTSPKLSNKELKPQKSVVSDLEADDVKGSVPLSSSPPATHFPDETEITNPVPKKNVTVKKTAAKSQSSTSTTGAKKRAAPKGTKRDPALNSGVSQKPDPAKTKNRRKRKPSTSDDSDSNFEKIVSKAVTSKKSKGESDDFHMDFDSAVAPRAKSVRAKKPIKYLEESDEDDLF
How it was run: (§2)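 Reaction buffer: 50 mM Tris-Cl pH 8.0, 120 mM KCl, 10 mM MgCl2, 0.5 mM ATP, 0.5 mM DTT. Each reaction held 500 ng supercoiled pHOT1 and 1 U human Topo IIα, with compound at 10–100 μM, for 30 min at 37 °C. Reactions were stopped with glycerol/EDTA/bromophenol blue, run on 1% agarose in TBE, and stained with ethidium bromide. Etoposide 25 μM was the positive control.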

[29] = target: DNA topoisomerase 2-alpha (Homo sapiens) (UniProt P11388); assay: Inhibition of human DNA topoisomerase II-alpha mediated supercoiled pHOT1 plasmid DNA relaxation at 75 uM incubated for 30 mins by ethidium bromide staining based agarose gel electrophoresis analysis; how it was run: as §2
[30] = target: DNA topoisomerase 2-alpha (Homo sapiens) (UniProt P11388); assay: Inhibition of human DNA topoisomerase II-alpha mediated supercoiled pHOT1 plasmid DNA relaxation at 100 uM incubated for 30 mins by ethidium bromide staining based agarose gel electrophoresis analysis; how it was run: as §2
[31] = target: T1, DNA topoisomerase 1 (Homo sapiens) (UniProt P11387); assay: Inhibition of human DNA topoisomerase I mediated supercoiled pHOT1 plasmid DNA relaxation upto 100 uM incubated for 30 mins by ethidium bromide staining based agarose gel electrophoresis analysis
T1 sequence (whole entry): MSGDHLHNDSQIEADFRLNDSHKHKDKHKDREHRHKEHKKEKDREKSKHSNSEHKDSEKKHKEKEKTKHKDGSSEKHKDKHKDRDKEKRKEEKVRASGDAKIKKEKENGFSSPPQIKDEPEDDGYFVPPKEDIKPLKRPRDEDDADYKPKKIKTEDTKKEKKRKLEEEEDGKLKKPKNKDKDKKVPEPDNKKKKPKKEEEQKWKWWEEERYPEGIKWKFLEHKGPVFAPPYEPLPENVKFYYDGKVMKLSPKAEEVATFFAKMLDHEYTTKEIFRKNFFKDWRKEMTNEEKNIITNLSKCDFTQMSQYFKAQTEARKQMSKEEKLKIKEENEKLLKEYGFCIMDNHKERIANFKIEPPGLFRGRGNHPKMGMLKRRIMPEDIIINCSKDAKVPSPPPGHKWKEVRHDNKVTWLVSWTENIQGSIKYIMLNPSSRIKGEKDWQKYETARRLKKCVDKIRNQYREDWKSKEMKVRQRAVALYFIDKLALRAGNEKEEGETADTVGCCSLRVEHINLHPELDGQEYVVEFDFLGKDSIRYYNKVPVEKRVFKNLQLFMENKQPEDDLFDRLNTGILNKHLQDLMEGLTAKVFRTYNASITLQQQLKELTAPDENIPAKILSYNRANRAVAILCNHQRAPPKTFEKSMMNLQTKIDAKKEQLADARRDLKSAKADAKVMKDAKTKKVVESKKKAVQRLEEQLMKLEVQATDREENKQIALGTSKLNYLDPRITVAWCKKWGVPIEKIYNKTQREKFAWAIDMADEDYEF

[32] = test system: Calf thymus DNA; assay: Binding affinity to calf thymus DNA assessed as maximum absorption wavelength shift at pH 7.4 at 10 uM by UV-vis absorption spectroscopy; assay type: nucleic-acid assay; conditions: Bos taurus
How it was run: (§3)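 Absorption titration at 300 K in a 1 cm cell, background subtracted. Compound was fixed (10 μM per legend; 20 μM in methods) with ct-DNA added up to 15–20 μM in 10 mM phosphate buffer, pH 7.4 (A260/A280 1.82). A buffer-addition control was run. K was taken from the 1/(Af−Aobs) vs 1/[DNA] fit.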

[33] = test system: Calf thymus DNA; assay: Binding affinity to calf thymus DNA assessed as hypochromicity at pH 7.4 at 10 uM by UV-vis absorption spectroscopy; assay type: nucleic-acid assay; conditions: Bos taurus; how it was run: as §3
[34] = test system: Calf thymus DNA; assay: Displacement of Ethidium bromide from calf thymus DNA/EtBr complex assessed as decrease in fluorescent intensity by fluorescence based EtBr-displacement assay; assay type: nucleic-acid assay; conditions: Bos taurus
How it was run: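 ct-DNA (0–20 μM) was pre-mixed with ethidium bromide, diluted from a 1 mM stock. Compound was then added in 2 μM steps up to 50 μM, with mixing after each addition. Emission was recorded with excitation at 480 nm.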

[35] = target: Albumin (Bos taurus, UniProt P02769); assay: Binding affinity to bovine serum albumin assessed as decrease in fluorescence intensity at pH 7.4 at 0 to 30 uM by fluorescence quenching method; conditions: cattle
Albumin, sequence (P02769 whole entry): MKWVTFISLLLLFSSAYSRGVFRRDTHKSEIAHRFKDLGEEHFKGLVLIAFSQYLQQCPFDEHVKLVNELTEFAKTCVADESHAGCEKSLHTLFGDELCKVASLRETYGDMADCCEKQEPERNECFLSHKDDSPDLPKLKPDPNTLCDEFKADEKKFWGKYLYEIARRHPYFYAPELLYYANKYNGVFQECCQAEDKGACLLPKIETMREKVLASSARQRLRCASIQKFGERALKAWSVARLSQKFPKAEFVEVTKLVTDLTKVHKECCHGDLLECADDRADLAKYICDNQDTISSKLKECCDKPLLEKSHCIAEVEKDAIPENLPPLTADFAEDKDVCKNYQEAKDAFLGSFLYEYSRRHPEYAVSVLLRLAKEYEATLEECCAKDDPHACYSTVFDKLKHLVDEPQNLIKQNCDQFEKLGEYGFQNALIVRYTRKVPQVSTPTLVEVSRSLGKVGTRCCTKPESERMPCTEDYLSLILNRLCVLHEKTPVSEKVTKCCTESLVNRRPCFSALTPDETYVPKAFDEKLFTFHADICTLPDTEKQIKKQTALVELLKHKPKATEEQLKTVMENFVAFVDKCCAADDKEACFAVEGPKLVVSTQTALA

Row | SMILES | GI50 [1] [µM] | GI50 [2] [µM] | GI50 [3] [µM] | GI50 [4] [µM] | GI50 [5] [µM] | GI50 [6] [µM] | GI50 [7] [µM] | GI50 [8] [µM] | GI50 [9] [µM] | TGI [11] [µM] | TGI [12] [µM] | TGI [13] [µM] | TGI [14] [µM] | inhibition [28] | inhibition [29] | inhibition [30] | inhibition [31] | Activity [32] [nm] | Activity [33] | Activity [35] | other results
1 | c1ccc2[nH]c(-c3ccc(Nc4nc(N5CCCC5)nc5[nH]ncc45)cc3)nc2c1 | 2.32 | 1.08 | 2.38 | 0.86 | 0.67 | 1.1 | 1.22 | 1.37 | 0.73 | 3.17 | 5.88 | 2.01 | 1.53 | Active | Active | Active | inactive | 259 | Active | Active | TGI [10]: 6.7 µM; TGI [15]: 2.73 µM; TGI [16]: 2.67 µM; TGI [17]: 3.14 µM; TGI [18]: 2.08 µM; LC50 [19]: 31.8 µM; LC50 (lethal concentration, 50% cell kill) [20]: 11.5 µM; LC50 (lethal concentration, 50% cell kill) [21]: 2.23 µM; LC50 (concentration killing 50% of cells) [22]: 4.17 µM; LC50 (lethal concentration 50) [23]: 4.32 µM; LC50 (concentration killing 50% of cells) [24]: 6.85 µM; LC50 (50% lethal concentration) [25]: 7.04 µM; LC50 [26]: 20.6 µM; CC50 [27]: 6.35 µM; Activity [34]: Active
2 | c1ccc2[nH]c(-c3ccc(Nc4nc(N5CCOCC5)nc5[nH]ncc45)cc3)nc2c1 |  |  |  |  |  |  |  |  |  |  |  |  |  | Active | Active | Active | inactive | 260 | Active | Active | 
3 | NCCNc1nc(Nc2ccc(-c3nc4ccccc4[nH]3)cc2)c2cn[nH]c2n1 |  |  |  |  |  |  |  |  |  |  |  |  |  | Active | Active | Active | inactive | 259 | Active | Active | 
4 | CC[C@H](CO)Nc1nc(NCc2ccccc2)c2ncn(C(C)C)c2n1 [SELICICLIB] | 24.8 | 23.6 | 37.5 | 24.7 | 14.8 | 29.3 | 24.9 | 17.9 | 22.7 | 84.8 | 84.9 | 82.2 | 57.6 |  |  |  |  |  |  |  | TGI [17]: 81.5 µM; TGI [18]: 73 µM
5 | c1ccc(CNc2nc(Nc3ccc(-c4nc5ccccc5[nH]4)cc3)c3cn[nH]c3n2)cc1 | 2 | 2.54 | 2.67 | 2.96 | 1.85 | 2.52 | 2.3 | 2.56 | 2.04 | 8.99 | 5.12 | 16.7 | 4.29 | Active | Active | Active | inactive | 264 | Active | Active | TGI [10]: 6.43 µM; TGI [15]: 7.83 µM; TGI [16]: 6.16 µM; TGI [17]: 9.43 µM; TGI [18]: 5.85 µM; LC50 [19]: > 100 µM; LC50 (lethal concentration, 50% cell kill) [20]: 55.3 µM; LC50 (lethal concentration, 50% cell kill) [21]: 34.7 µM; LC50 (concentration killing 50% of cells) [22]: 28.1 µM; LC50 (lethal concentration 50) [23]: 19.3 µM; LC50 (concentration killing 50% of cells) [24]: 41.8 µM; LC50 (50% lethal concentration) [25]: 31.2 µM; LC50 [26]: 41.8 µM; CC50 [27]: 46.3 µM; Activity [34]: Active
